From ChEMBL document CHEMBL1147062, “Therapeutic anticancer efficacy of a synthetic diazonamide analog in the absence of overt toxicity” (Proc Natl Acad Sci U S A, 2007)
Active and inactive are the calls of the source. No cut-off for these calls is given here.

Experiments:
HCT-116 [1] = assay: Antitumor activity against human HCT116 cells xenografted into NCR nu/nu mouse at 5 mg/kg, iv dosed in q2-3dX6 schedule relative to control; type: functional
How it was run: (§1)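 NCR nu/nu mice given 7.5–10 × 10^6 tumor cells s.c. in the left flank. At ≈100–300 mm3 (5–10 days), mice were randomized into groups of 4–7. Compound was predissolved in 1:1 cremaphor:ethanol, then diluted into 5% dextrose. Dosed i.v. or i.p. in 0.2 ml on Monday, Wednesday and Friday for 2 weeks. Caliper measurements 2–3 times weekly; volume = (length × width2)/2.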

PC-3 [2] = assay: Antitumor activity against human PC3 cells xenografted into NCR nu/nu mouse at 20 mg/kg, iv dosed in qdX6 schedule relative to control; type: functional
How it was run: (§2)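 Nude mice received 10^7 PC3 cells s.c. in the left flank and were randomized at ≈250 mm3 into groups of six to seven. Dosing was i.v. daily for 6 consecutive days, in 0.2 ml cremaphor:ethanol (1:1) diluted in 5% dextrose. Tumors were measured by calipers as (length × width2)/2, and weight was tracked alongside.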

Mus musculus [3] = assay: Toxicity in NCR nu/nu mouse assessed as loss of body weight at 20 mg/kg, iv for 6 days; type: organism-based; parameters: dose 20 mg/kg, route intravenous; details: in vivo, 144 h
How it was run: (§3)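 Nude mice carried 10^7 PC3 cells s.c. in the left flank and were randomized into groups of six to seven when tumors reached ≈250 mm3. Mice were dosed at 20, 7.5 or 2.5 mg/kg for 6 consecutive days. Body weight was tracked against starting weight, including 2 days after the last dose.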

HCT-116 [4] = assay: Antitumor activity against human HCT116 cells xenografted into NCR nu/nu mouse at 20 mg/kg, iv dosed in q2-3dX6 schedule relative to control; type: functional; how it was run: as §1
Mus musculus [5] = assay: Toxicity in NCR nu/nu mouse neutropenia model assessed as decrease in neutrophil count in bone marrow at 20 mg/kg, iv QD for 6 days relative to control; type: organism-based; parameters: dose 20 mg/kg, route intravenous; details: in vivo, 144 h
How it was run: (§4)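 Non-tumor-bearing NCR nu/nu mice, four to five per group, got 20 mg/kg i.v. qd × 6 in cremaphor:ethanol/5% dextrose, or vehicle. They were weighed and observed daily and killed on day 8. Tail-vein blood and femoral marrow were lysed of erythrocytes, stained for Gr1 and analyzed by flow cytometry. Neutrophil counts were %Gr1hi × white cells per ml or per femur. Groups were compared with control by one-way ANOVA and Dunnett's test.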

MDA-MB-435 [6] = assay: Antitumor activity against human MDA-MB-435 cells xenografted into NCR nu/nu mouse at 20 mg/kg, ip dosed in q3-4dX4 schedule relative to control; type: functional; details: route intraperitoneal
How it was run: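 NCR nu/nu mice bearing s.c. left-flank xenografts (7.5–10 × 10^6 cells) were randomized at ≈100–300 mm3 into groups of 4–7. Dosing was i.p. in 0.2 ml, with cremaphor:ethanol (1:1) stock diluted in 5% dextrose. Body weight and caliper tumor size were recorded 2–3 times per week; volume = (length × width2)/2.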

Mus musculus [7] = assay: Toxicity in NCR nu/nu mouse neutropenia model assessed as severe flaking of skin at 20 mg/kg, iv QD for 6 days; type: organism-based; parameters: dose 20 mg/kg, route intravenous; details: in vivo, 144 h; how it was run: as §4
PC-3 [8] = assay: Antitumor activity against human PC3 cells xenografted into NCR nu/nu mouse at 20 mg/kg, iv dosed in q2-3dX6 schedule relative to control; type: functional; how it was run: as §1
PC-3 [9] = assay: Antitumor activity against human PC3 cells xenografted into NCR nu/nu mouse at 2.5 mg/kg, iv dosed in qdX6 schedule relative to control; type: functional; how it was run: as §2
Mus musculus [10] = assay: Toxicity in NCR nu/nu mouse neutropenia model assessed as decrease in neutrophil count in peripheral blood at 20 mg/kg, iv QD for 6 days relative to control; type: organism-based; parameters: dose 20 mg/kg, route intravenous; details: in vivo, 144 h; how it was run: as §4
HCT-116 [11] = assay: Antitumor activity against human HCT116 cells xenografted into NCR nu/nu mouse at 5 mg/kg, ip dosed in q2-3dX6 schedule relative to control; type: functional; details: route intraperitoneal; how it was run: as §1
Mus musculus [12] = assay: Toxicity in human HCT116 cells xenografted NCR nu/nu mouse assessed as loss of body weight iv QD for 6 days; details: in vivo, 144 h
Mus musculus [13] = assay: Toxicity in human HCT116 cells xenografted NCR nu/nu mouse assessed as loss of body weight at 20 mg/kg, iv QD for 6 days; type: organism-based, HCT-116; parameters: dose 20 mg/kg, route intravenous; details: in vivo, 144 h
How it was run: (§5)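 NCR nu/nu mice received 10^7 HCT116 cells s.c. in the left flank 12 days before therapy. Dosing was i.v. qd × 6: 20 mg/kg in cremaphor:ethanol/5% dextrose, or 2 mg/kg vinblastine sulfate in 5% dextrose. Mice were weighed daily. On day 8, Gr1hi neutrophils in tail-vein blood and femoral marrow were counted by flow cytometry and compared with control by ANOVA and Dunnett's test.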

Mus musculus [14] = assay: Volume of distribution in NCR nu/nu mouse plasma at 20 mg/kg, iv; type: ADME, organism-based; parameters: dose 20 mg/kg, route intravenous; details: in vivo
How it was run: (§6)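 Each NCR nu/nu mouse got one i.v. bolus of 20 mg/kg in 0.2 ml of 1:1 cremaphor:ethanol (10%) diluted in 5% dextrose. At set times mice were killed by CO2 overdose and bled by cardiac puncture into sodium citrate. Plasma was spun 10 min at 8,000 × g and frozen at −80°C. LC-MS used an internal standard and a spiked blank murine plasma standard curve. Parameters came from noncompartmental analysis.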

[15] = Drug level in NCR nu/nu mouse plasma at 20 mg/kg, iv after 24 hrs; type: ADME, organism-based; parameters: dose 20 mg/kg, route intravenous; how it was run: as §6
[16] = Clearance in NCR nu/nu mouse plasma at 20 mg/kg, iv; type: ADME, organism-based; parameters: dose 20 mg/kg, route intravenous; how it was run: as §6
Mus musculus [17] = assay: Toxicity in human HCT116 cells xenografted NCR nu/nu mouse assessed as decrease in neutrophil count in peripheral blood at 20 mg/kg, iv QD for 6 days relative to control; type: organism-based, HCT-116; parameters: dose 20 mg/kg, route intravenous; details: in vivo, 144 h; how it was run: as §5
Mus musculus [18] = assay: Toxicity in human HCT116 cells xenografted NCR nu/nu mouse assessed as decrease in neutrophil count in bone marrow at 20 mg/kg, iv QD for 6 days relative to control; type: organism-based, HCT-116; parameters: dose 20 mg/kg, route intravenous; details: in vivo, 144 h; how it was run: as §5
PC-3 [19] = assay: Antitumor activity against human PC3 cells xenografted into NCR nu/nu mouse at 7.5 mg/kg, iv dosed in qdX6 schedule relative to control; type: functional; how it was run: as §2
Mus musculus [20] = assay: Toxicity in NCR nu/nu mouse neutropenia model assessed as loss of body weight at 20 mg/kg, iv QD for 6 days; type: organism-based; parameters: dose 20 mg/kg, route intravenous; details: in vivo, 144 h; how it was run: as §4
PC-3 [21] = assay: Induction of histone H3 phosphorylation in human PC3 cells xenografted into NCR nu/nu mouse at 20 mg/kg, iv; type: functional, organism-based; parameters: dose 20 mg/kg
How it was run: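 nu/nu mice carried 10^7 PC3 cells s.c. in the left flank. On day 8 they got one i.v. dose of 20 mg/kg or vehicle, two mice per group. Tumors were taken 12 h later, snap-frozen and homogenized in RIPA buffer with phosphatase and protease inhibitors. 100 µg protein was Western blotted for phospho-histone H3, with actin as control.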

[22] = Terminal half life in NCR nu/nu mouse plasma at 20 mg/kg, iv; type: ADME, organism-based; parameters: dose 20 mg/kg, route intravenous; how it was run: as §6
Mus musculus [23] = assay: Toxicity in human HCT116 cells xenografted NCR nu/nu mouse assessed as decrease in neutrophil count in peripheral blood at 2 mg/kg, iv QD for 6 days relative to control; type: organism-based, HCT-116; parameters: dose 2 mg/kg, route intravenous; details: in vivo, 144 h; how it was run: as §5
[24] = AUC in NCR nu/nu mouse plasma at 20 mg/kg, iv; type: ADME, organism-based; parameters: dose 20 mg/kg, route intravenous; how it was run: as §6
Mus musculus [25] = assay: Toxicity in NCR nu/nu mouse assessed as loss of body weight at 7.5 mg/kg, iv for 6 days; type: organism-based; parameters: dose 7.5 mg/kg, route intravenous; details: in vivo, 144 h; how it was run: as §3
HCT-116 [26] = assay: Antitumor activity against human HCT116 cells xenografted into NCR nu/nu mouse at 20 mg/kg, ip dosed in q2-3dX6 schedule relative to control; type: functional; details: route intraperitoneal; how it was run: as §1
Mus musculus [27] = assay: Toxicity in NCR nu/nu mouse assessed as loss of body weight at 2.5 mg/kg, iv for 6 days; type: organism-based; parameters: dose 2.5 mg/kg, route intravenous; details: in vivo, 144 h; how it was run: as §3
Mus musculus [28] = assay: Toxicity in human HCT116 cells xenografted NCR nu/nu mouse assessed as decrease in neutrophil count in bone marrow at 2 mg/kg, iv QD for 6 days relative to control; type: organism-based, HCT-116; parameters: dose 2 mg/kg, route intravenous; details: in vivo, 144 h; how it was run: as §5
HCT-116 [29] = assay: Antitumor activity against human HCT116 cells xenografted into NCR nu/nu mouse at 0.45 mg/kg, ip dosed in q2-3dX6 schedule relative to control; type: functional; details: route intraperitoneal
MDA-MB-435 [30] = assay: Antitumor activity against human MDA-MB-435 cells xenografted into NCR nu/nu mouse at 0.7 mg/kg, ip dosed in q3-4dX4 schedule relative to control; type: functional; details: route intraperitoneal

| Structure (SMILES) | LCK (PC-3 [2]) | T/C (PC-3 [2]) [%] | Activity (Mus musculus [3]) | LCK (HCT-116 [4]) | T/C (HCT-116 [4]) [%] | Activity (Mus musculus [5]) | Activity (Mus musculus [7]) | LCK (PC-3 [8]) | T/C (PC-3 [8]) [%] | T/C (PC-3 [9]) [%] | Activity (Mus musculus [10]) | Activity (Mus musculus [12]) | Activity (Mus musculus [13]) | Activity (Mus musculus [17]) | Activity (Mus musculus [18]) | LCK (PC-3 [19]) | T/C (PC-3 [19]) [%] | Activity (Mus musculus [20]) | Activity (Mus musculus [23]) | Activity (Mus musculus [28]) | further results |
| --- | --- | --- | --- | --- | --- | --- | --- | --- | --- | --- | --- | --- | --- | --- | --- | --- | --- | --- | --- | --- | --- |
| CC(C)[C@H](O)C(=O)N[C@@H]1C(=O)N[C@@H](C(C)C)c2nc3c(o2)C24c5ccc(cc5N[C@H]2Oc2ccc1cc24)-c1cccc2[nH]cc(c12)-c1cnc-3o1 (single isomer, unassigned) | 2.4 | 2.1 | <= 5% | 1.8 | 0.2 | Non-toxic | Non-toxic | 3.4 | 0.3 | 31.4 | Non-toxic | Non-toxic | Non-toxic | Non-toxic | Non-toxic | 1.6 | 3.9 | Non-toxic | Non-toxic | Non-toxic | LCK (HCT-116 [1]): 0.5; T/C (HCT-116 [1]): 26.5%; LCK (MDA-MB-435 [6]): 1; T/C (MDA-MB-435 [6]): 3.1%; LCK (HCT-116 [11]): 0.4; T/C (HCT-116 [11]): 41.9%; Vd (Mus musculus [14]): 62.7 mL; concentration at 24 h [15]: 15 ng/mL; clearance [16]: 0.146 mL/min; Activity (PC-3 [21]): Active; half-life [22]: 4.96 h; AUC [24]: 50200 ng·h/mL; Activity (Mus musculus [25]): <= 5%; LCK (HCT-116 [26]): 1; T/C (HCT-116 [26]): 9.3%; Activity (Mus musculus [27]): <= 5% |
| CC[C@]1(O)C[C@@H]2CN(CCc3c([nH]c4ccccc34)[C@@](C(=O)OC)(c3cc4c(cc3OC)N(C)[C@H]3[C@@](O)(C(=O)OC)[C@H](OC(C)=O)[C@]5(CC)C=CCN6CC[C@]43[C@@H]65)C2)C1.O=S(=O)(O)O [VINBLASTINE SULFATE] | – | – | – | – | – | – | – | – | – | – | – | Toxic | Toxic | Toxic | Toxic | – | – | – | Toxic | Toxic | LCK (HCT-116 [29]): 0.2; T/C (HCT-116 [29]): 56%; LCK (MDA-MB-435 [30]): 0.2; T/C (MDA-MB-435 [30]): 41.1% |
| CC(=O)O[C@H]1C(=O)[C@@]2(C)[C@H]([C@H](OC(=O)c3ccccc3)[C@]3(O)C[C@H](OC(=O)[C@H](O)[C@@H](NC(=O)c4ccccc4)c4ccccc4)C(C)=C1C3(C)C)[C@]1(OC(C)=O)CO[C@@H]1C[C@@H]2O [PACLITAXEL] | 3.8 | 0.6 | > 20% | 2.7 | 0.2 | Toxic | Toxic | 3.4 | 0 | 49.2 | Toxic | Toxic | Toxic | Toxic | Toxic | 1.5 | 6.1 | 20% | Toxic | Toxic | LCK (PC-3 [9]): 0.3; Activity (Mus musculus [25]): 13% |
